The source made the active and inactive calls. No cut-off for these calls is given here.
What was measured:
Lipid bilayer [1] = test: Binding affinity to DPH-labeled liposomal membrane containing 40 mol% cholesterol assessed as increase in membrane fluidity by measuring decrease in DPH fluorescence polarization at 200 uM after 5 mins by spectrofluorometry
Outline: (§1)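 Fresh DPH-labeled liposomes (ethanol injection into HEPES pH 7.4 with NaCl/KCl) contained 0–45 mol% cholesterol, with the remaining lipids POPC/POPE/CL/POPS/POPI/SM at 25:16:10:3:3:3. Enantiomer pairs were tested on the same day. Each was given at 200 uM final with DMSO at 0.5% v/v, and vehicle controls matched. After 5 min at 37 °C, DPH fluorescence polarization was measured. Values are % polarization change relative to control, mean ± SEM, n=7.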

Canis familiaris [2] = species on record: Canis familiaris; test: Cardiotoxicity in dog assessed as free plasma concentration causing cardiovascular collapse measured after 20 mins; format: toxicity, organism-based, Canis lupus familiaris
Lipid bilayer [3] = test: Increase in membrane fluidity in DPH-labeled liposomal membrane containing 40 mol% cholesterol assessed as change in DPH fluorescence polarization at 200 uM after 5 mins by spectrofluorometry relative to control; format: cell membranes; outline: as §1
Canis familiaris [4] = species on record: Canis familiaris; test: Cardiotoxicity in dog assessed as total plasma concentration causing cardiovascular collapse measured after 20 mins; format: toxicity, organism-based, Canis lupus familiaris
Lipid bilayer [5] = test: Binding affinity to DPH-labeled liposomal membrane containing 20 mol% cardiolipin 40 mol% cholesterol assessed as increase in membrane fluidity by measuring decrease in DPH fluorescence polarization at 200 uM after 5 mins by spectrofluorometry
Outline: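 DPH-labeled liposomes made by ethanol injection (10 mM total lipid, 50 uM DPH in the injected stock) into 10 mM HEPES pH 7.4 with 125 mM NaCl and 25 mM KCl. Membranes held 0 or 20 mol% cardiolipin, with or without 40 mol% cholesterol, and POPC/POPE/POPS/POPI/SM at 25:16:3:3:3. Drug was added at 200 uM final in 0.5% DMSO, incubated 37 °C for 5 min, and DPH polarization read. Results are % change vs DMSO control, mean ± SEM, n=7.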

Lipid bilayer [6] = test: Binding affinity to DPH-labeled liposomal membrane containing 5 to 45 mol% cholesterol assessed as increase in membrane fluidity by measuring decrease in DPH fluorescence polarization after 5 mins by spectrofluorometry; outline: as §1
Lipid bilayer [7] = test: Binding affinity to DPH-labeled liposomal membrane without cholesterol assessed as increase in membrane fluidity by measuring decrease in DPH fluorescence polarization after 5 mins by spectrofluorometry; outline: as §1
Lipid bilayer [8] = test: Increase in membrane fluidity in DPH-labeled liposomal membrane containing 20 mol% cardiolipin 40 mol% cholesterol assessed as change in DPH fluorescence polarization at 200 uM after 5 mins by spectrofluorometry relative to liposome without cardiolipin

SMILES | Activity (Lipid bilayer [1]) | Activity (Canis familiaris [2]) [µM] | fold change (FC) (Lipid bilayer [3]) | Activity (Canis familiaris [4]) [µM] | Activity (Lipid bilayer [5]) | Activity (Lipid bilayer [6]) | Activity (Lipid bilayer [7]) | fold change (FC) (Lipid bilayer [8])
CCCCN1CCCCC1C(=O)Nc1c(C)cccc1C (racemic) [BUPIVACAINE] | Active | 10 | 1.7 | 39 | Active | Active | Active | 
CCCCN1CCCC[C@H]1C(=O)Nc1c(C)cccc1C [LEVOBUPIVACAINE] | Active | 17 | 1.4 | 49 | Active |  | Active | 3.7
CCCN1CCCC[C@H]1C(=O)Nc1c(C)cccc1C [ROPIVACAINE] |  | 36 | 1 | 64 |  |  |  | 
CCCCN1CCCC[C@@H]1C(=O)Nc1c(C)cccc1C | Active |  |  |  | Active | Active | Active | 3.7

— ChEMBL document CHEMBL1817630, “Stereostructure-based differences in the interactions of cardiotoxic local anesthetics with cholesterol-containing biomimetic membranes” (Bioorg Med Chem, 2011)
